Records with an inconclusive call do not appear.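 The calls were made as follows, unless noted: active = viability increase at or above a cutoff of the median across tested compounds plus 3 SD (cut at about 8.5% in these data, passing the limit was not always enough); inconclusive = some gains above the cutoff, reason not given; inactive = the rest.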
How the values were obtained:
[1] = OD615 S. cerevisiae growth inhibition, permissive medium, pilot counter-assay, permissive growth control for S. cerevisiae lifespan shortening project (AID 705;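 active = growth inhibition above 25% in both replicates, a cutoff set 3 SD above the mean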); conditions: OD615, 24 h, at 10 µM, hits give high values
Method in brief: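 assay system = Saccharomyces cerevisiae strain carrying genetically modified DeaD replicative-lifespan system | medium = SC raffinose/galactose permissive medium | dosing = 10 µM single dose, 0.25% DMSO | schedule = 24 h compound exposure at 30 °C after 4 h pre-growth | measured by = OD at 615 nm | read-out basis = growth inhibition from lowered OD615 after 24 h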

[2] = Restrictive medium S. cerevisiae growth inhibition, OD615, pilot screen of yeast lifespan reduction project, restrictive growth control (AID 706;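 active = growth inhibition above a set limit, 3 SD over mean compound inhibition, in both replicates, cut at about 43% in these data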;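 also: modified DeaD lifespan yeast strain shifted to restrictive glucose medium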); conditions: OD615, 48 h, at 10 µM, hits give high values
Method in brief: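 Buffer or medium: CSMM-D glucose medium. Material: genetically modified Saccharomyces cerevisiae, DeaD replicative lifespan assay strain. Times: 48 h compound exposure at 30 °C. Measured by: optical density at 615 nm.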

[3] = viability gain of MRP-1-high H69AR cells under doxorubicin, pilot screen, MRP-1 activator project, CellTiter-Glo, duplicate (AID 807); conditions: H69AR viability with doxorubicin, CellTiter-Glo luminescence; at 10 µM; hits give high values;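 also: compound pretreatment 18-22 h then 72 h combined with doxorubicin; 0% = doxorubicin alone and 100% = vehicle without doxorubicin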
[4] = growth suppression of beta-catenin knockout HCT116, pilot screen, human colon tumor cells (AID 823;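 active = cell viability at or below a set limit in both duplicate runs, the limit being the all-compound median minus 4 SD, cut at about 23% in these data, passing the limit was not always enough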;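 also: 0% = wells killed by 20 µM Hyamine and 100% = untreated DMSO cell wells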); conditions: CellTiter-Glo, 60 h, at 10 µM, hits give low values
[5] = growth suppression of PTEN-deleted HCT116, pilot screen, cell-based, HCT116 clonal line, CellTiter-Glo (AID 824;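 active = viability at or below 27.92% in each of two runs, the all-compound median minus 4 SD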;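 also: 0% = 20 µM Hyamine control and 100% = vehicle cell control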); conditions: 60 h, at 10 µM, hits give low values
[6] = inhibitors of the yeast RAM network, pilot screen, dse1pr::URA3 reporter, 5-FOA selection (AID 869;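 active = inhibition over a set limit, the all-compound mean plus 3 SD, in both replicate runs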;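 also: 0% = DMSO wells with no growth and 100% = 10 µM 1-NA-PP1 with full growth; RAM network block rescues cells from 5-FOA so hits raise OD615 growth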); conditions: S. cerevisiae dse1pr::URA3 5-FOA growth, OD615, 2 d; at 10 µM; hits give high values; strain carries analog-sensitive mutant Cbk1 kinase
[7] = RAM signaling pathway blockade in yeast – S. cerevisiae, Pdr1DBD-CYC8 efflux-inhibited sensitized strain, primary screen (AID 1298;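 active = RAM network inhibition above 8.4% in each of two replicates, 3 SD over the compound average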;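 also: 0% = DMSO untreated cells without growth and 100% = 10 µM 1-NA-PP1 full growth; higher means more yeast growth rescued from 5-FOA killing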); conditions: S. cerevisiae cbk1-as DSE1-URA3 strain, 5-FOA growth OD615, 2 d; at 50 µM; hits give high values

CCC(CC)C(=O)NCc1ccccc1OC
inactive: growth inhibition [1] 4.68% | growth inhibition [2] -4.89% | viability increase [3] -0.51% | viability [4] 99.1% | viability [5] 101% | inhibition [6] 0.98% | RAM network inhibition [7] 2.02%

CSc1ccccc1NC(=O)c1cnc2scc(C)n2c1=O
inactive: growth inhibition [1] -16.8% | growth inhibition [2] 3.44% | viability increase [3] -2.05% | viability [4] 87.1% | viability [5] 88.1% | inhibition [6] 0.665% | RAM network inhibition [7] 3.71%

Cc1ccc(N(C(C)C(=O)O)S(=O)(=O)c2cccnc2)cc1 (stereo not drawn)
inactive: growth inhibition [1] 2.72% | growth inhibition [2] 0.165% | viability increase [3] -1.52% | viability [4] 95.1% | viability [5] 101% | inhibition [6] -0.19% | RAM network inhibition [7] 1.61%

CCOC(=O)C1CCN(C(=O)CS(=O)Cc2nc(-c3ccc(C)cc3)oc2C)CC1 (stereo not drawn)
inactive: growth inhibition [1] 1.66% | growth inhibition [2] 22.5% | viability increase [3] -3.68% | viability [4] 86.3% | viability [5] 84.6% | inhibition [6] 0.32% | RAM network inhibition [7] 7.5%

N#Cc1nc(-c2ccccc2F)oc1NCc1ccccc1
inactive: growth inhibition [1] -4.66% | growth inhibition [2] 11.3% | viability increase [3] 1.59% | viability [4] 107% | viability [5] 90.5% | inhibition [6] 1.98% | RAM network inhibition [7] 3.96%

CCOc1ccc(NC(=O)N(C2CCCCC2)C2CCN(C(C)=O)CC2)cc1
inactive: growth inhibition [1] -8.37% | growth inhibition [2] 6.87% | viability increase [3] -0.8% | viability [4] 102% | viability [5] 100% | inhibition [6] 0.795% | RAM network inhibition [7] 3.05%

CCn1ncc(C2=NOC(C(=O)Nc3c(C)n(C)n(-c4ccccc4)c3=O)C2)c1C (stereo not drawn)
inactive: growth inhibition [1] -7.05% | growth inhibition [2] 5.18% | viability increase [3] 0.26% | viability [4] 96.1% | viability [5] 95.8% | inhibition [6] 0.855% | RAM network inhibition [7] 2.78%

Cn1c(=O)c2c(nc(OCc3ccccc3)n2C)n(C)c1=O
inactive: growth inhibition [1] -2.8% | growth inhibition [2] -0.39% | viability increase [3] 3.09% | viability [4] 100% | viability [5] 98.3% | inhibition [6] -0.115% | RAM network inhibition [7] 0.26%

COc1ccc(S(=O)(=O)N2CCCC2C(=O)Nc2ccc(C(C)=O)cc2)cc1 (stereo not drawn)
inactive: growth inhibition [1] -19.4% | growth inhibition [2] -11% | viability increase [3] -0.66% | viability [4] 97.6% | viability [5] 95.8% | inhibition [6] 2.13% | RAM network inhibition [7] 1.47%

CC(C)CCNC(=O)Cn1cc2c(n1)CCCCC2
inactive: growth inhibition [1] 3.78% | growth inhibition [2] 2.78% | viability increase [3] -1.8% | viability [4] 106% | viability [5] 100% | inhibition [6] 1.82% | RAM network inhibition [7] 1.38%

O=C(CN1CCN(C(=O)c2ccco2)CC1)Nc1ccccc1-c1ccccc1
inactive: growth inhibition [1] 6.65% | growth inhibition [2] 6.94% | viability increase [3] -2.16% | viability [4] 91% | viability [5] 86.1% | inhibition [6] 1.32% | RAM network inhibition [7] 3.75%

CCN1CCN(CCNC(=O)C2CCN(Cc3nc(-c4ccc(Cl)cc4)oc3C)CC2)CC1
inactive: growth inhibition [1] -6.21% | growth inhibition [2] -7.59% | viability increase [3] -3.29% | viability [4] 62.3% | viability [5] 70.1% | inhibition [6] 1.29% | RAM network inhibition [7] 3.67%

Cn1ccnc1SC(=O)N1c2ccccc2Sc2ccccc21
inactive: growth inhibition [1] 0.525% | growth inhibition [2] 0.605% | viability increase [3] -0.9% | viability [4] 88.8% | viability [5] 91.4% | inhibition [6] 1.25% | RAM network inhibition [7] 3.37%

Cc1cc(C(=O)NC2CCCC2)on1
inactive: growth inhibition [1] -11.8% | growth inhibition [2] -21.1% | viability increase [3] 0.32% | viability [4] 107% | viability [5] 102% | inhibition [6] 1.71% | RAM network inhibition [7] 1.5%

Cc1ccc2c(c1)N(CCCC(=O)NCc1ccc3c(c1)OCO3)C(=O)CO2
inactive: growth inhibition [1] -5.25% | growth inhibition [2] -25.1% | viability increase [3] -6.26% | viability [4] 95.4% | viability [5] 83.9% | inhibition [6] 0.43% | RAM network inhibition [7] 1.64%

O=CN1CCN(C(C(=O)NC2CCCC2)c2ccc(Cl)cc2)CC1 (stereo not drawn)
inactive: growth inhibition [1] -7.98% | growth inhibition [2] 4.62% | viability increase [3] -1.14% | viability [4] 86.2% | viability [5] 88.5% | inhibition [6] 0.795% | RAM network inhibition [7] 2.38%

Cc1c(NC(=O)OCc2ccccc2)c(=O)n(-c2ccccc2)n1C
inactive: growth inhibition [1] -7.33% | growth inhibition [2] -0.325% | viability increase [3] 0.05% | viability [4] 109% | viability [5] 91.1% | inhibition [6] 1.35% | RAM network inhibition [7] 7.69%

CCOC(=O)C1CCCN(c2cc(=O)n(-c3ccccc3Cl)c(=O)[nH]2)C1 (stereo not drawn)
inactive: growth inhibition [1] -3.86% | growth inhibition [2] -18.9% | viability increase [3] -1.99% | viability [4] 89.7% | viability [5] 94.5% | inhibition [6] 1.53% | RAM network inhibition [7] 0.31%

COC(=O)c1ccc(NC(=O)CSc2nnc(COc3ccc4c(c3)CCCC4)o2)cc1
inactive: growth inhibition [1] -2.11% | growth inhibition [2] -2.11% | viability increase [3] -3.92% | viability [4] 97.8% | viability [5] 96.7% | inhibition [6] 3.43% | RAM network inhibition [7] 4.19%

O=C1c2ccccc2C(O)N1Cc1ccccc1Cl (stereo not drawn)
inactive: growth inhibition [1] -1.72% | growth inhibition [2] -0.325% | viability increase [3] -1.74% | viability [4] 93.7% | viability [5] 81.2% | inhibition [6] 2.76% | RAM network inhibition [7] 1.48%

COc1ccc(N2C(=O)CCC(C(=O)NCc3ccccn3)C2c2ccc(OC)c(OC)c2)cc1 (stereo not drawn)
inactive: growth inhibition [1] -3.9% | growth inhibition [2] 6.09% | viability increase [3] -1.53% | viability [4] 98.3% | viability [5] 100% | inhibition [6] 1.01% | RAM network inhibition [7] -0.31%

CC(C)(Oc1ccc(Cl)cc1)C(=O)NCc1ccco1
inactive: growth inhibition [1] -1.12% | growth inhibition [2] -0.2% | viability increase [3] -4.22% | viability [4] 87.2% | viability [5] 80% | inhibition [6] 1.18% | RAM network inhibition [7] 5.92%

O=C1c2oc3ccc(F)cc3c(=O)c2C(c2ccncc2)N1CCN1CCOCC1 (stereo not drawn)
inactive: growth inhibition [1] 3.02% | growth inhibition [2] 3.27% | viability increase [3] 0.53% | viability [4] 110% | viability [5] 99.2% | inhibition [6] 1.26% | RAM network inhibition [7] 0.47%

Cc1cc(Nc2cc(C(=O)O)ccc2C)n2ncnc2n1
inactive: growth inhibition [1] 4.96% | growth inhibition [2] -2.32% | viability increase [3] 0.41% | viability [4] 95.9% | viability [5] 102% | inhibition [6] 0.71% | RAM network inhibition [7] 0.57%
